rCAG RNA binder: binders of r(CAG) RNA repeats, primary screen, biochemical, fluorescence; r(CAG) RNA repeat, TO-PRO-1 dye displacement fluorescence; inhibition, % at 3 µM; 1.3% of 370,000 active; AID 651821, 2012;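 active = inhibition above the plate cutoff, the mean of all test compounds on that plate plus 3 SD, cut at about 35% in these data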;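 also: 0% = DMSO alone and 100% = 100 µM mitoxantrone as full dye displacement; higher means more dye released from RNA so lower well fluorescence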
MPTP inh: mitochondrial permeability transition pore inhibitors, primary screen, biochemical, isolated mouse mitochondria, absorbance. Ca2+ swelling absorbance, 30 min. 1.4% of 360,000 active. inhibition, % at 10 µM;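 active = inhibition of 50% or more, scaled per plate between neutral and stimulator controls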;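 also: 0% = DMSO wells given calcium and 100% = 1 mM EGTA wells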
Granule exo inh: LAMP-1 surface exposure blockers, TALL-104 cells – cell-based, flow cytometry, MLPCN library, primary screen. inhibition, % at 10 µM. AID 651702, 2012. TALL-104 LAMP-1 surface exposure; cells stimulated with thapsigargin and PMA. 0.66% of 360,000 active;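 active = inhibition above about 55%, limit read from the data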
B2AR ag: beta2AR agonists driving receptor internalization, primary screen, cell-based, FAP fluorogen, flow cytometry; Am2.2-beta2AR cells; response, % (test concentration not listed); AID 504454, 2011; 0.43% of 340,000 active;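 active = response above a set limit, near 3 SD of response in nonfluorescent compounds, cut at about 42% in these data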
Target sequence (P07550 whole entry, looked up): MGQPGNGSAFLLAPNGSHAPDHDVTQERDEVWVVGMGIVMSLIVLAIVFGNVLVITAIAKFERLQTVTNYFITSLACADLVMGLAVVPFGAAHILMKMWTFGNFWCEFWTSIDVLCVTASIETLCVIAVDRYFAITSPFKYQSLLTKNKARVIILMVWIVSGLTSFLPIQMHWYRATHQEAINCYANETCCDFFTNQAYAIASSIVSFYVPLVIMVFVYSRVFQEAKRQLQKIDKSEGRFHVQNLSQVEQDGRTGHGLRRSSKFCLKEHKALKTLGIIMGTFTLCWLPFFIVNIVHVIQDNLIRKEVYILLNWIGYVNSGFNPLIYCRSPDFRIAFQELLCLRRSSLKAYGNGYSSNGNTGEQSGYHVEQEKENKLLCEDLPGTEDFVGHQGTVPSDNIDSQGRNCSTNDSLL
V-ATPase pHluor: regulators of yeast V-ATPase proton pumping, primary screen, pHLuorin cytosolic pH fluorescence; S. cerevisiae; response, % at 10 µM; 0.37% of 350,000 active; AID 504577, 2011; in the data active = response mostly above about 7.3%, no sharp cut-off; inactive = mostly below about 5.4%; also: actives read high
T cell modulator: modulators of CD8 T cell-vesicle binding, primary screen, mouse 2C CD8+ T cells, flow cytometry | 2C CD8+ T cell-vesicle binding; hits give low values | response (vesicle binding), % at 7 µM | 0.068% of 330,000 active;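 active = response, share of CD8 T cells binding vesicles, and their 90th percentile fluorescence all below set limits, cut at about 80% in these data, passing the limit was not always enough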;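 also: values below 100% mean blocked vesicle binding to the CD8+ T cells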
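Material: murine 2C transgenic CD8+ T lymphocytes / Also added: QL9-peptide-loaded Drosophila micro-vesicles bearing Ld, ICAM-1 and B7-1 / Schedule: binding step 1.5 h, 37 °C, antibody labelling 20 min, ice / Signal: flow cytometry, PE anti-B7-1 (FL2) versus Alexa647 anti-CD8 (FL8), PFA-fixed / Evaluation: percent CD8+ FL2 mean versus row control / Benchmarks: naked versus QL9-loaded vesicles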
Rh123 counter: fluorescence retest of MPTP screen hits in isolated mitochondria, single concentration; shares compounds with MPTP inh; membrane potential, Rhodamine 123 fluorescence; inhibition, % at 10 µM; 78% of 5,000 active; AID 624504, 2012; in the data active = inhibition above about 22%;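 also: 0% = DMSO vehicle and 100% = positive control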
MPTP swell DR: mitochondrial permeability transition pore inhibitors, dose response, biochemical, absorbance, uHTS hits; 58% of 780 active; isolated mitochondria swelling; IC50, µM; shares compounds with MPTP inh; in the data active = IC50 below about 20 µM
MPTP cs DR: fluorescent counter-screen in isolated mitochondria, dose response, counter-screen for MPTP inhibitor project, biochemical, fluorescence, uHTS hits; shares compounds with MPTP inh; isolated mitochondria counterscreen, fluorescence read-out; IC50, µM; 49% of 780 active; in the data active = IC50 below about 80 µM
An asterisk follows results filed as active; i = inactive; . = no result shown. Only some compounds are listed: those with a hit (about 3.8% of all), similar ones and a draw of the others.

SMILES	rCAG RNA binder	MPTP inh	Granule exo inh	B2AR ag	V-ATPase pHluor	T cell modulator	Rh123 counter	others
Fc1ccc(-c2nc(-c3cccs3)[nH]c2-c2ccc(F)cc2)cc1	4	77*	13	-10	2	360	74*
CC(C)CNC(=O)OCc1cn(Cc2cc(F)cc(F)c2)nn1	-3	.	.	.	.	.	.
CN(Cc1ccccc1)c1nc(-c2cccc([N+](=O)[O-])c2)nc2ccccc12	4	67*	0	0	9	316	1	MPTP swell DR=19*;MPTP cs DR=>80
CCOc1ccc(-n2c(SCC(=O)Nc3nccs3)nnc2-c2ccoc2C)cc1	-3	2	2	-17	0	326	.
CC1=CN2C(=N)/C(=C/c3ccc(Sc4ccc(Cl)cc4)o3)C(=O)N=C2S1	15	58*	-6	-17	-7	873	41*
Cc1cccc(Nc2ccccc2C(=O)OCC(=O)NCc2ccco2)c1C	10	14	-10	4	3	i	.
C#CCOCCOCCOCCNc1nc(N2CCN(C(=O)CCCCCCCCCCNC(=O)[C@H](CCC(=O)O)n3cc(CCCCCN)nn3)CC2)nc(N2CCN(C(=O)CCCCCCCCCCNC(=O)[C@@H]([C@H](C)O)n3cc(C)nn3)CC2)n1	.	-2	-5	25	-2	439	.
C=CCN1C(=O)/C(=C\C=C2\N(C)c3ccccc3C2(C)C)SC1=S	-9	22	0	.	-2	770	.
Cc1nc(N2CCC(C)CC2)c2c(C)c(C(=O)Nc3cccc(C(F)(F)F)c3)sc2n1	1	84*	-4	18	-3	137	17	MPTP swell DR=i;MPTP cs DR=7.7*
COC(=O)c1ccc(C)c(NC(=O)CCSc2ccc(C)cc2)c1	-2	1	-4	0	0	460	.
N#CNC(=Nc1cccc(F)c1)SCc1cccc(F)c1	10	84*	0	24	4	236	74*
Cc1nc2ccc(Cl)cc2c(-c2ccccc2F)c1CC(=O)O	9	0	-4	6	-3	250	.
COc1ccc(S(=O)(=O)N2CCN(C(=O)CCNC(=O)c3ccccc3Cl)CC2)cc1	-2	0	0	-1	-2	505	.
COc1cccc(NC(=O)N(C)C[C@H]2OCc3ccccc3-c3c(n(C)c4ccccc34)C(=O)N([C@H](C)CO)C[C@H]2C)c1	9	.	.	.	.	.	.
Cc1cc(OCC(=O)Nc2ccc(Br)cc2)cc2c1C(=O)CC(C)(C)O2	0	62*	16	-1	-1	284	68*
O=C(/C=C/c1c(Cl)cccc1Cl)Nc1ccncc1	9	62*	-4	4	0	0.0*	57*
Cc1nn(C)c(C)c1NC(=O)Nc1cccc(C(F)(F)F)c1	-2	72*	-6	1	0	722	54*
CN1C(=S)SC(N(O)C(=O)Nc2ccc(Cl)c(Cl)c2)C1(C)C (configuration not stated)	7	98*	5	9	-1	88	86*
CCC(c1nnnn1Cc1ccco1)N(CCc1ccccc1)Cc1cc2cc(C)ccc2[nH]c1=O (configuration not stated)	21	-3	3	1	0	187	.
S=C(NCc1ccc(Cl)cc1Cl)NC1CCCCC1	-1	106*	3	-1	3	201	85*
Cc1ccc2cc(/C=N/NC(=O)c3ccccc3O)c(Cl)nc2c1	5	61*	6	-1	-1	255	82*
COc1ccccc1NC(=O)c1sc2nc(-c3ccco3)ccc2c1N	.	2	2	-4	-38	519	.
O=C(O)CCCC[n+]1ccccc1	1	.	.	.	.	.	.
COc1ccc(Cn2cc(COC(=O)NCCc3c[nH]c4ccccc34)nn2)cc1	6	.	.	.	.	.	.
CC(C)(C)OC(=O)N1CCC(c2cc(=O)n3[nH]cc(C(=O)Nc4ccc(F)c(Cl)c4)c3n2)CC1	10	49	4	2	2	449	.
SMILES	rCAG RNA binder	MPTP inh	Granule exo inh	B2AR ag	V-ATPase pHluor	T cell modulator	Rh123 counter	others
COc1ccc(C(=O)CSc2[nH]c(=O)cc(C(F)(F)F)c2C#N)cc1	31	85*	3	2	0	84	76*
CC(C)CN1C(=S)SC(C)(C)C1n1oc(=O)n(-c2ccccc2)c1=O (configuration not stated)	-3	15	14	4	3	249	.
Cc1nc2ccccc2cc1OCc1ccccc1	-1	92*	1	-18	6	537	100*
Cc1cc(C(=O)NC2CCCc3c2cnn3-c2ccc(C)c(C)c2)n(C)n1 (configuration not stated)	-10	93*	-1	10	1	196	87*
CCCCNC(=O)C[C@H]1C[C@@]2(C(=O)OC)C(=C[C@H](COCc3ccccc3)O[C@@H]2C)N(Cc2ccccc2)C1=O	4	.	.	.	.	.	.
CC(=O)Nc1ccc(OCC(C)CN2CCC(C(O)(c3ccccc3)c3ccccc3)CC2)cc1 (configuration not stated)	3	.	.	.	.	.	.
Cc1n[nH]c(C)c1S(=O)(=O)NCCc1cccc(F)c1	1	.	.	.	.	.	.
O=C(Nc1ccc(Cl)cc1)NC1CCCCC1	-2	17	-3	-4	5	388	.
COc1ccc(-n2nc3c(N4CCC(C(=O)NCCc5ccccc5C)CC4)nnc(C)c3c2C)cc1	.	0	8	10	1	443	.
COc1ccc(NC(=O)c2nc3ccccc3s2)cc1	0	0	-7	-8	0	211	.
COc1cccc(-c2csc(N3CCN(C(=O)Nc4ccc(Cl)cc4)CC3)n2)c1	6	88*	1	4	-1	i	89*
O=C(Nc1cccc(C(F)(F)F)c1)N1CCC(c2nc(-c3ccc(F)cc3)no2)CC1	0	77*	0	7	-1	.	89*
O=C(O)COc1ccc(/C=C/c2nc(-c3ccccc3O)n[nH]2)cc1	22	1	8	0	-3	218	.
Cc1ccc(C2CCC3(CCC(=O)N3CCO)CC2)cc1 (configuration not stated)	-3	.	.	.	.	.	.
O=C(Cn1cnc2ccccc2c1=O)N1CCCCC1	5	.	.	.	.	.	.
